Screens: PubChem, several laboratories
MCL1 BIM primary – MCL1-BIM-BH3 interaction inhibition (human); Q07820; GST-MCL1 / FITC-Bim-BH3 fluorescence polarization; inhibition, % at 10.9 µM; 320,000 tested, 0.68% active; AID 2057;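 active = inhibition above the mean inhibition of all tested compounds plus 3 SD, set per campaign, cut at about 40% in these data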;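 note: 0% = DMSO wells and 100% = unlabeled Bim-BH3 peptide control; higher means more loss of mP so more displacement of Bim peptide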
Mcl1-Bid inh – disrupts binding of human Mcl-1 to Bid peptide; Q07820; TR-FRET Mcl-1/Bid-Dy647 peptide binding, 1536-well; inhibition, % at 21.7 µM; 220,000 tested, 0.97% active;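 active = compounds that cut the binding signal by more than half at the single screening dose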;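 note: His-tagged Mcl-1 with europium anti-His antibody binding Bid BH3 peptide; 0% = Mcl-1 plus peptide wells and 100% = peptide-only wells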
T cell modulator – T cell immune modulators affecting CD8 T cell-vesicle binding | 2C CD8+ T cell-vesicle binding, flow cytometry; stronger effect = lower value | response (vesicle binding), % at 7 µM | 330,000 tested, 0.068% active;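 active = response, share of CD8 T cells binding vesicles, and their 90th percentile fluorescence all below set limits, cut at about 80% in these data, passing the limit was not always enough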;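 note: values below 100% mean blocked vesicle binding to the CD8+ T cells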
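material = purified 2C TCR transgenic mouse naive CD8+ T cells | controls = Unloaded micro-vesicles (low), QL9 vesicles with 0.7% DMSO (high) | detection = cytometric PE anti-B7-1 and Alexa647 anti-CD8 signals after 1% paraformaldehyde fixation | incubation = binding step 1.5 h, 37 °C, antibody labelling 20 min, ice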
Pemphigus Ab inh – inhibitors of pemphigus antibody binding to human desmoglein-3 | P32926 | DSG3-coupled beads, scFv-anti-DSG3-GFP binding, flow cytometry; stronger effect = lower value | binding (percent of control), % at 10 µM | 310,000 tested, 0.48% active;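 active = binding more than 3 SD below its plate's average and above zero; inconclusive = below that plate limit but binding exactly zero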;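 note: hits lower antibody fragment binding to DSG3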
Target sequence (P32926 whole entry, looked up, the tested form may be a part): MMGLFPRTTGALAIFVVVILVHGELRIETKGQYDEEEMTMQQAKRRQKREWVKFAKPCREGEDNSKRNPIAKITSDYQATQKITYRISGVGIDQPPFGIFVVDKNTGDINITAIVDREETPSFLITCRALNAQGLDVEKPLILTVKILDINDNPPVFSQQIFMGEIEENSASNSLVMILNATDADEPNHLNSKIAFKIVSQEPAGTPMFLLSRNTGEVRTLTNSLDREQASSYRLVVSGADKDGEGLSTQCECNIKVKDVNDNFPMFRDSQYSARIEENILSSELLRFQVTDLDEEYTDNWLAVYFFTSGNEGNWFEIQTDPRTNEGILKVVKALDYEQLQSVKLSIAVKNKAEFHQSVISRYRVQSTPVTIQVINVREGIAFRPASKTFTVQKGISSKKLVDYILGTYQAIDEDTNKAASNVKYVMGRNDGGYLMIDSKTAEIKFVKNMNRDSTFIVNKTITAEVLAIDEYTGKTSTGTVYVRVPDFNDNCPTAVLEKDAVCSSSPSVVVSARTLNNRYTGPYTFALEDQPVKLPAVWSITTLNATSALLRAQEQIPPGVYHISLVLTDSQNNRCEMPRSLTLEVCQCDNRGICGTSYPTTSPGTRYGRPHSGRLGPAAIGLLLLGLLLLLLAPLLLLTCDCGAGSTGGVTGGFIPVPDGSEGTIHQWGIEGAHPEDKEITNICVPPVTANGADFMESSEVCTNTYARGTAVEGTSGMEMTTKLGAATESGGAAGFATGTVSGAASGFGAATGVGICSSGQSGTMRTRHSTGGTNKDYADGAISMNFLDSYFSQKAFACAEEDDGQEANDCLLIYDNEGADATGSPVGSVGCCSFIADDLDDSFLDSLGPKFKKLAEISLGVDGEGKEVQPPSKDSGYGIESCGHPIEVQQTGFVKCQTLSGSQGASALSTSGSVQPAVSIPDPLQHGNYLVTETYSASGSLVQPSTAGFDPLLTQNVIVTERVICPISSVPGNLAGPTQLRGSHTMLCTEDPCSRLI
Mcl-1 Bim block – human Bim-Mcl-1 interaction inhibition. Q07820. Bead-based flow cytometry, Bim peptide-Mcl-1 binding. inhibition, % at 10 µM. 190,000 tested, 0.1% active; in the data active = inhibition above about 40%;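 note: 0% = no compound tracer wells and 100% = peptide blocker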
Mcl1 Noxa PPI – Mcl-1/Noxa interaction inhibition; AID 1022; Q07820; 220,000 tested, 1.5% active; inhibition, % at 21.7 µM; TR-FRET Mcl-1/Noxa peptide binding, 2 h;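 active = compounds that cut the protein-peptide binding signal by more than 50% relative to plate controls in a single-dose test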;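 note: His-tagged Mcl-1 with rhodamine Noxa BH3 peptide and terbium anti-His antibody; 0% = Mcl-1 plus Noxa peptide wells and 100% = peptide-only wells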
An asterisk follows results filed as active. Shown are actives, neighbours in structure and some others; about 2.3% of the full set was active somewhere.

For O=C(CSc1nc2ccc(Cl)cc2[nH]1)c1ccc2c(c1)OCO2 the results were MCL1 BIM primary 3, Mcl1-Bid inh 3, T cell modulator 306, Pemphigus Ab inh 102, Mcl-1 Bim block -3 and Mcl1 Noxa PPI 26.
Screening Cc1cccc(N2CCN(C(=O)CSc3nc4ccccc4nc3N3CC(C)OC(C)C3)CC2)c1C (stereo not given) returned MCL1 BIM primary 9 and T cell modulator 303.
CCOC(=O)c1nnn(-c2nonc2N)c1CSc1ccccc1 was read as MCL1 BIM primary 4, Mcl1-Bid inh 52*, T cell modulator 343, Pemphigus Ab inh 104, Mcl-1 Bim block -2 and Mcl1 Noxa PPI 6.
For CCN(CC)CCNc1ccc(CO)c2oc3ccccc3c(=O)c12 the results were Pemphigus Ab inh 108.
For CC1(C)CC(=O)C=C(c2ccc(-c3cccc4c3sc3ccccc34)cc2)C1=O the results were Pemphigus Ab inh 100.
`O=C(N[C@@H](Cc1ccccc1)C(=O)N1CCN(S(=O)(=O)c2ccc(F)cc2)CC1)c1ccco1` gave Pemphigus Ab inh 100.
COc1ccccc1OCCNC(=O)c1ccc2c(c1)OCCO2 was read as MCL1 BIM primary 6, T cell modulator 371 and Pemphigus Ab inh 105.
`Cc1cn([C@H]2C[C@H](O)[C@@H](CNCc3cccc(OC4CCCC4)c3)O2)c(=O)[nH]c1=O` gave Pemphigus Ab inh 102.
O=S(=O)(c1ccc2nc(-c3ccco3)c(-c3ccco3)nc2c1)N1CCOCC1 was read as MCL1 BIM primary 26, Mcl1-Bid inh 25, T cell modulator 337, Pemphigus Ab inh 201, Mcl-1 Bim block 8 and Mcl1 Noxa PPI 90*.
Screening CC1(c2ccccc2)CC(C)(C)N2C(=O)C3(C(C#N)=C(N)Oc4cc(O)ccc43)c3cccc1c32 (stereo not given) returned MCL1 BIM primary -5, Mcl1-Bid inh 61*, T cell modulator 554, Pemphigus Ab inh 107, Mcl-1 Bim block 0 and Mcl1 Noxa PPI 1.
For COc1ccc(CC(=O)OCC(=O)Nc2ncc(Cl)c(C)c2Cl)cc1 the results were Pemphigus Ab inh 99.
Screening Cc1ccc(Cn2c(SCC(=O)N/N=C/c3ccc(C)o3)nc3ccccc32)cc1 returned MCL1 BIM primary 0, Mcl1-Bid inh 52*, T cell modulator 197, Pemphigus Ab inh 118, Mcl-1 Bim block -2 and Mcl1 Noxa PPI 23.
Screening CCN(CC)S(=O)(=O)c1ccc(N/N=C/c2cc(OC)c(OC)cc2OC)nc1 returned MCL1 BIM primary 10, Mcl1-Bid inh -24, T cell modulator 372, Pemphigus Ab inh 63*, Mcl-1 Bim block -1 and Mcl1 Noxa PPI 13.
`CC(OC(=O)COc1cccc2c1OC(C)(C)C2)C(=O)Nc1ccc(S(N)(=O)=O)cc1` (stereo not given) gave MCL1 BIM primary -3, T cell modulator 714 and Pemphigus Ab inh 116.
Screening O=C1NC(=O)N(Cc2ccccc2)C1=O returned MCL1 BIM primary 53*, T cell modulator 100 and Pemphigus Ab inh 95.
For Cc1ccc(C(CC(=O)NCc2ccco2)c2ccc(OC(C)C)cc2)cc1 (stereo not given) the results were MCL1 BIM primary 8, Mcl1-Bid inh -12, T cell modulator 490, Pemphigus Ab inh 99 and Mcl1 Noxa PPI -22.
`CCC(=O)Nc1ccc2c(c1)nc(CCNC(=O)c1ccco1)n2C` gave MCL1 BIM primary 5 and T cell modulator 176.
`C=CCOC(=O)C1=C(C)NC(SCC(N)=O)=C(C#N)C1c1cccs1` (stereo not given) gave MCL1 BIM primary 6, Mcl1-Bid inh 6, T cell modulator 94, Pemphigus Ab inh 18*, Mcl-1 Bim block -3 and Mcl1 Noxa PPI 8.
`CCOc1ccc(Cn2nnc(C(=O)Nc3cc(OC)cc(OC)c3)c2N)cc1` gave MCL1 BIM primary -4, Mcl1-Bid inh -5, T cell modulator 127, Pemphigus Ab inh 107, Mcl-1 Bim block 0 and Mcl1 Noxa PPI -42.
For Cc1ccc(NC(=O)CN2C(=O)N/C(=C/c3ccco3)C2=O)cc1 the results were MCL1 BIM primary 25, Mcl1-Bid inh -23, T cell modulator 315, Pemphigus Ab inh 97, Mcl-1 Bim block 1 and Mcl1 Noxa PPI 61*.
